Data published in ChEMBL document CHEMBL2311404, “Synthesis, antibacterial activity and docking of 14-membered 9-O-(3-arylalkyl) oxime 11,12-cyclic carbonate ketolides” (2013).
Values after ≈ are worked out from the molar mass of the structure shown.

Assays:
Format in all cases: functional
[1] = system: Staphylococcus haemolyticus; test: Antibacterial activity against methicillin-resistant, constitutive MLS-resistant, coagulase-deficient Staphylococcus haemolyticus PU 19 expressing ermA gene by broth microdilution method
In short: (§1)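 Clinical isolates confirmed by 16S rDNA sequencing. MIC determined by broth microdilution following CLSI recommendations. Quality-control strains were S. aureus ATCC 29213 and S. pneumoniae ATCC 49619. Azithromycin and clarithromycin were run in parallel as reference agents.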

[2] = system: Streptococcus pneumoniae; test: Antibacterial activity against penicillin-susceptible Streptococcus pneumoniae PU 09 expressing mef gene by broth microdilution method
In short: (§2)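 MIC by broth microdilution following CLSI recommendations. Clinical isolates were identified by 16S rDNA sequencing and labeled by genotype and phenotype. S. aureus ATCC 29213 and S. pneumoniae ATCC 49619 served as control strains, with azithromycin and clarithromycin as reference agents.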

[3] = system: Streptococcus pneumoniae; test: Antibacterial activity against penicillin-resistant, constitutive MLS-resistant Streptococcus pneumoniae PU 11 expressing erm and mef genes by broth microdilution method; in short: as §1
[4] = system: Staphylococcus aureus; test: Antibacterial activity against methicillin-resistant, inducible MLS-resistant Staphylococcus aureus PU 32 expressing ermA gene by broth microdilution method; in short: as §1
[5] = system: Streptococcus pneumoniae; test: Antibacterial activity against erythromycin-sensitive Streptococcus pneumoniae ATCC 49619 by broth microdilution method; in short: as §2
[6] = system: Staphylococcus epidermidis; test: Antibacterial activity against methicillin-susceptible, inducible MLS-resistant Staphylococcus epidermidis E 1 by broth microdilution method; in short: as §1
[7] = system: Streptococcus dysgalactiae; test: Antibacterial activity against erythromycin-resistant Streptococcus dysgalactiae A1 expressing efflux pump by broth microdilution method; in short: as §1
[8] = system: Staphylococcus aureus; test: Antibacterial activity against erythromycin-susceptible Staphylococcus aureus ATCC 29213 by broth microdilution method; in short: as §2
[9] = system: Streptococcus pyogenes; test: Antibacterial activity against erythromycin-susceptible Streptococcus pyogenes A3 by broth microdilution method; in short: as §2
[10] = system: Streptococcus pyogenes; test: Antibacterial activity against constitutive MLS-resistant Streptococcus pyogenes A2 by broth microdilution method; in short: as §1
[11] = system: Streptococcus pneumoniae; test: Antibacterial activity against penicillin-susceptible, constitutive MLS-resistant Streptococcus pneumoniae PU 27 expressing erm gene by broth microdilution method; in short: as §1
[12] = system: Staphylococcus epidermidis; test: Antibacterial activity against methicillin-resistant, constitutive MLS-resistant Staphylococcus epidermidis E 2 by broth microdilution method; in short: as §1
[13] = system: Staphylococcus hominis; test: Antibacterial activity against methicillin-resistant, inducible MLS-resistant, coagulase-deficient Staphylococcus hominis E 3 by broth microdilution method; in short: as §1
[14] = system: Staphylococcus aureus; test: Antibacterial activity against methicillin-resistant, constitutive MLS-resistant Staphylococcus aureus PU 20 expressing ermC gene by broth microdilution method; in short: as §1
[15] = system: Staphylococcus aureus; test: Antibacterial activity against methicillin-sensitive, inducible MLS-resistant Staphylococcus aureus PU 64 expressing ermA gene by broth microdilution method; in short: as §1

Compound | MIC [1] [µg/mL] | MIC [2] [µg/mL] | MIC [3] [µg/mL] | MIC [4] [µg/mL] | MIC [5] [µg/mL] | MIC [6] [µg/mL] | MIC [7] [µg/mL] | MIC [8] [µg/mL] | MIC [9] [µg/mL] | MIC [10] [µg/mL] | MIC [11] [µg/mL] | MIC [12] [µg/mL] | MIC [13] [µg/mL] | MIC [14] [µg/mL] | MIC [15] [µg/mL]
CC[C@H]1OC(=O)[C@H](C)C(=O)[C@H](C)[C@@H](O[C@@H]2O[C@H](C)C[C@H](N(C)C)[C@H]2O)[C@](C)(OC)C[C@@H](C)/C(=N\OCC#Cc2cccs2)[C@H](C)[C@H]2OC(=O)O[C@@]21C | 64 (≈ 85.5 µM) | 1 (≈ 1.34 µM) | 64 (≈ 85.5 µM) | 1 (≈ 1.34 µM) | 0.25 (≈ 0.334 µM) | 1 (≈ 1.34 µM) | 1 (≈ 1.34 µM) | 1 (≈ 1.34 µM) | 0.25 (≈ 0.334 µM) | 32 (≈ 42.7 µM) | 4 (≈ 5.34 µM) | 64 (≈ 85.5 µM) | 1 (≈ 1.34 µM) | – | –
CC[C@H]1OC(=O)[C@H](C)C(=O)[C@H](C)[C@@H](O[C@@H]2O[C@H](C)C[C@H](N(C)C)[C@H]2O)[C@](C)(OC)C[C@@H](C)/C(=N\OCC#Cc2ccccn2)[C@H](C)[C@H]2OC(=O)O[C@@]21C | > 256 | 0.25 (≈ 0.336 µM) | 128 (≈ 172 µM) | 0.125 (≈ 0.168 µM) | ≤ 0.008 | 0.125 (≈ 0.168 µM) | 0.064 (≈ 0.086 µM) | 0.064 (≈ 0.086 µM) | ≤ 0.008 | 128 (≈ 172 µM) | 0.5 (≈ 0.672 µM) | > 256 | 0.125 (≈ 0.168 µM) | – | –
CC[C@H]1OC(=O)[C@H](C)C(=O)[C@H](C)[C@@H](O[C@@H]2O[C@H](C)C[C@H](N(C)C)[C@H]2O)[C@](C)(OC)C[C@@H](C)/C(=N\OCC#Cc2cccnc2)[C@H](C)[C@H]2OC(=O)O[C@@]21C | > 256 | 0.25 (≈ 0.336 µM) | 128 (≈ 172 µM) | 0.125 (≈ 0.168 µM) | ≤ 0.008 | 0.125 (≈ 0.168 µM) | 0.125 (≈ 0.168 µM) | 0.064 (≈ 0.086 µM) | ≤ 0.008 | 64 (≈ 86 µM) | 0.25 (≈ 0.336 µM) | 256 (≈ 344 µM) | 0.125 (≈ 0.168 µM) | – | –
CC[C@H]1OC(=O)[C@H](C)C(=O)[C@H](C)[C@@H](O[C@@H]2O[C@H](C)C[C@H](N(C)C)[C@H]2O)[C@](C)(OC)C[C@@H](C)/C(=N\OCC#Cc2cncnc2)[C@H](C)[C@H]2OC(=O)O[C@@]21C | 256 (≈ 344 µM) | 0.25 (≈ 0.336 µM) | 128 (≈ 172 µM) | 0.125 (≈ 0.168 µM) | 0.032 (≈ 0.043 µM) | 0.064 (≈ 0.0859 µM) | 0.125 (≈ 0.168 µM) | 0.125 (≈ 0.168 µM) | 0.016 (≈ 0.0215 µM) | 128 (≈ 172 µM) | 0.25 (≈ 0.336 µM) | > 256 | 0.064 (≈ 0.0859 µM) | 256 (≈ 344 µM) | 0.064 (≈ 0.0859 µM)
CC[C@H]1OC(=O)[C@H](C)C(=O)[C@H](C)[C@@H](O[C@@H]2O[C@H](C)C[C@H](N(C)C)[C@H]2O)[C@](C)(OC)C[C@@H](C)/C(=N\OCC#Cc2ccc(-c3ccccn3)s2)[C@H](C)[C@H]2OC(=O)O[C@@]21C | – | 2 (≈ 2.42 µM) | 32 (≈ 38.7 µM) | 1 (≈ 1.21 µM) | ≤ 0.008 | 4 (≈ 4.84 µM) | 2 (≈ 2.42 µM) | 1 (≈ 1.21 µM) | 0.125 (≈ 0.151 µM) | 32 (≈ 38.7 µM) | 0.25 (≈ 0.303 µM) | 128 (≈ 155 µM) | 8 (≈ 9.68 µM) | – | –
CC[C@H]1OC(=O)[C@H](C)C(=O)[C@H](C)[C@@H](O[C@@H]2O[C@H](C)C[C@H](N(C)C)[C@H]2O)[C@](C)(OC)C[C@@H](C)/C(=N\OCC#Cc2ccc(C(=O)c3ccccc3)s2)[C@H](C)[C@H]2OC(=O)O[C@@]21C | 128 (≈ 150 µM) | 2 (≈ 2.34 µM) | 64 (≈ 75 µM) | 2 (≈ 2.34 µM) | 0.125 (≈ 0.147 µM) | 2 (≈ 2.34 µM) | 2 (≈ 2.34 µM) | 2 (≈ 2.34 µM) | 0.064 (≈ 0.075 µM) | 32 (≈ 37.5 µM) | 1 (≈ 1.17 µM) | 128 (≈ 150 µM) | 2 (≈ 2.34 µM) | – | –
CC[C@H]1OC(=O)[C@H](C)C(=O)[C@H](C)[C@@H](O[C@@H]2O[C@H](C)C[C@H](N(C)C)[C@H]2O)[C@](C)(OC)C[C@@H](C)/C(=N\OCC#Cc2ccc3[nH]ccc3c2)[C@H](C)[C@H]2OC(=O)O[C@@]21C | – | 2 (≈ 2.56 µM) | 128 (≈ 164 µM) | 2 (≈ 2.56 µM) | 0.5 (≈ 0.639 µM) | 2 (≈ 2.56 µM) | 2 (≈ 2.56 µM) | 1 (≈ 1.28 µM) | 0.5 (≈ 0.639 µM) | 128 (≈ 164 µM) | 4 (≈ 5.12 µM) | > 256 | 8 (≈ 10.2 µM) | – | –
